Compound activity deposited in PubChem by The Scripps Research Institute Molecular Screening Center.
Rows were chosen to be rich in hits. Some 0.74% of all compounds tested hit in one or more screens of this group.
ARFGAP1 inh: inhibits rat ARF GTPase activating protein 1 | Q62848 | Arfgap1-stimulated ARF1 GTP hydrolysis, GDP FP detection | inhibition, % at 16.5 µM | 0.26% of 360,000 active | AID 651572;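 active = inhibition above a per-plate limit, mean inhibition of low control wells plus 3 SD, cut at about 25% in these data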;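 also: 0% = DMSO wells with enzyme and 100% = wells lacking Arfgap1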
Target sequence (Q62848 1-136 limits assumed): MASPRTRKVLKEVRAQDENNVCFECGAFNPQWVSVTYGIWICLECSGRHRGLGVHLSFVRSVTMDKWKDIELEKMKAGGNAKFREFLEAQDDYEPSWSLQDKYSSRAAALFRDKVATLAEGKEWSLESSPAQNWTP
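material = rat Arfgap1 catalytic domain, aa 1-136 | also added = human ARF1(Δ1-17)-GTP substrate | compound dosing = one concentration, 16.5 µM, DMSO 1.26% | times = GTP hydrolysis reaction 2 h at 25 °C | measured by = FP, GDP Alexa 633 tracer displaced from anti-GDP antibody, 620/688 nm | evaluation = percent inhibition of Arfgap1-stimulated GTP hydrolysis | replication = single well per compound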
Tn6 DDE FP: inhibitors of Tn6 peptide binding to human fibrin DD(E) | P02675 | Fibrin DD(E) TRITC-Tn6 fluorescence polarization displacement | inhibition, % at 8.3 µM | 0.21% of 370,000 active;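 active = inhibition above a per-campaign cutoff: mean of compounds within control limits plus 3 SD, cut at about 15% in these data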;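 also: 0% = median of all compound wells on the plate and 100% = blocking peptide control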
ASAP1 GAP inh: blocks human ASAP1-stimulated Arf1 GTP hydrolysis | 0.19% of 360,000 active | inhibition, % at 16.5 µM | GDP FP detection | Q9ULH1; in the data active = inhibition above about 25%;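 also: 0% = vehicle with enzyme and substrate and 100% = no enzyme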
Target sequence (Q9ULH1 325-724 limits assumed): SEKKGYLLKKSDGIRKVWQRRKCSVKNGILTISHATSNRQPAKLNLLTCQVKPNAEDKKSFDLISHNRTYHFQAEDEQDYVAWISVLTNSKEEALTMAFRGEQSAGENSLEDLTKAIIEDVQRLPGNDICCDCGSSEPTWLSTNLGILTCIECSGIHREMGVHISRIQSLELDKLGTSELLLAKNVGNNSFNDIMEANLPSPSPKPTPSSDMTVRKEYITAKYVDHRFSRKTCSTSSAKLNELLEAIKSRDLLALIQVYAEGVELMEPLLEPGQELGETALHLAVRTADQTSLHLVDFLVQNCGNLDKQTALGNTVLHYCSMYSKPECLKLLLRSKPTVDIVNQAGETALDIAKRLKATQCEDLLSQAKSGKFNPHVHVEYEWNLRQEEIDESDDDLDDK
DDE Tn7 FP inh: inhibitors of Tn7 peptide binding to human fibrin DD(E); FP displacement of FITC-Tn7 peptide from fibrin DD(E); 0% = median of compound wells per plate; inhibition, % at 8.3 µM; 0.13% of 370,000 active;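 active = inhibition above the mean of compounds falling within the control limits plus 3 SD of them, cut at about 14% in these data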;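 also: 0% = plate median of compound wells and 100% = 10 µM Aha-Tn7 peptide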
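assay system = human clot-derived fibrin DD(E) complex | quantity = Fibrin-DD(E) at 2 µM final | timing = 10 min preincubation, 3 h with tracer, room temperature | signal = fluorescence polarization | measure = percent inhibition | benchmarks = high control wells with 10 µM unlabelled Aha-Tn7 peptide (full inhibition) | replicates = singlicate testing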
ASAP1 GAP conf: confirmation of human ASAP1 inhibitors | shares compounds with ASAP1 GAP inh | ASAP1-stimulated Arf1 GTPase, GDP fluorescence polarization | inhibition, % at 16.5 µM | 37% of 620 active | AID 624431;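 active = mean inhibition over triplicates exceeds the hit threshold derived for the earlier primary screening run, cut at about 25% in these data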
Starred values were filed as active, the others as inactive; . = no result shown.

SMILES | ARFGAP1 inh | Tn6 DDE FP | ASAP1 GAP inh | DDE Tn7 FP inh | ASAP1 GAP conf
COc1ccc(C(C[N+](=O)[O-])c2c(C)[nH]n(-c3ccccc3)c2=O)cc1 (stereo unspecified) | 25* | -2 | 30* | 2 | 14
COc1cc2cc(C(=O)N/N=C/c3ccc(F)cc3)[nH]c2cc1OC | 5 | -2 | 2 | 7 | .
O=S1(=O)c2ccc(N3CCCC3)cc2Oc2ccccc2CN1Cc1cn(Cc2ccccc2C(F)(F)F)nn1 | . | -3 | . | 5 | .
Cc1ccc(S(=O)(=O)NCCNc2ccc([N+](=O)[O-])cc2)cc1 | -2 | 0 | 29* | 3 | 1
Cc1cccc(N=Nc2c(N)n[nH]c2-c2ccc(Cl)cc2)c1 | 10 | 2 | 26* | -3 | 18
O=C(C1CCC(CNS(=O)(=O)c2ccccc2)CC1)N1CCCCC1 (stereo unspecified) | 6 | 2 | 28* | -10 | 0
COc1cc(/C=N\NC(=O)c2ccc(Cn3nc([N+](=O)[O-])c(Cl)c3C)o2)ccc1O | -8 | 0 | 15 | -3 | .
CCC(CC)C(=O)Nc1cc(OC)c(OC)cc1C(=O)O | 0 | 7 | -4 | 4 | .
N#CCc1ccc(OC[C@@H](O)CN2CCC(C(O)(c3ccccc3)c3ccccc3)CC2)cc1 | . | 4 | . | -4 | .
CCCCOCCCNC(=O)C[C@@H]1C(=O)N2CCCC3=C2[C@@]1(C(=O)OC)CCCC3 | . | -9 | . | -2 | .
COc1ccccc1OCC(=O)NCC1CCCN(C(=O)c2ccccc2SC)C1 (stereo unspecified) | 22 | -2 | -6 | 5 | .
Cc1c(C(=O)NCc2ccc(Cl)c(Cl)c2)sc(=O)n1Cc1cccc(F)c1 | 2 | -6 | 25* | -7 | 14
Cc1ccc(S(=O)(=O)N(CC2CO2)c2cc(Cl)ccc2Cl)cc1 (stereo unspecified) | 10 | 1 | 28* | 5 | 1
Cc1ccc(S(=O)(=O)N2CCN(C(=O)N3CCOCC3)C2C)cc1 (stereo unspecified) | -6 | 4 | -13 | 4 | .
O=C(NCCc1ccccc1F)c1[nH]c(C(F)(F)F)nc1-c1ccccc1 | 7 | -2 | 0 | -2 | .
Cc1cccnc1C1=NOC(Cc2ccccc2)C(=O)N1Cc1ccccc1F (stereo unspecified) | -6 | 3 | 26* | -6 | 8
c1cnc2c(c1)ccc1cccnc12 | 6 | -4 | -5 | 4 | .
Cc1cc(C)c(C#N)c(SCc2cn3c(C)cccc3n2)n1 | 18 | -6 | 25* | 9 | 19
Cc1cc2cc(CNC(=O)c3cccc([N+](=O)[O-])c3)ccc2[nH]1 | 4 | -2 | 4 | 1 | .
C[C@H]1[C@@H](OC(=O)Nc2cc(Cl)ccc2Cl)CC[C@@]23CCCN2C(=O)CCC[C@@H]13 | . | 2 | . | -11 | .
Cc1cc(C)cc(NC(=O)CSc2nc(CSc3ccc(Cl)cc3)cc(=O)[nH]2)c1 | 11 | 5 | 26* | 6 | -4
O=C(Nc1cccc(CNCCc2c[nH]c3ccccc23)c1)c1ccccc1Cl | 3 | -6 | 29* | -4 | 7
COc1ccc(C(=O)Nc2nc3cc4c(cc3s2)OCO4)c(OC)c1 | 8 | 4 | 31* | 0 | 41*
O=C(NCc1ccco1)C12CN(Cc3ccccc3)CC1C(c1cccc([N+](=O)[O-])c1)=NO2 (stereo unspecified) | 0 | 1 | 25* | -4 | 8
CC(=O)CC[C@H]1CC[C@]2(CCCN(C(=O)c3ccco3)C2)O1 | . | 0 | . | -1 | .
SMILES | ARFGAP1 inh | Tn6 DDE FP | ASAP1 GAP inh | DDE Tn7 FP inh | ASAP1 GAP conf
Cc1nn(-c2ccccc2)c(N2CCCC2)c1/C=N/NC(=S)Nc1ccc(F)cc1 | 1 | -7 | 27* | -3 | 8
CC(=O)Nc1ccc(Sc2ccc([N+](=O)[O-])o2)cc1 | 1 | -7 | 31* | -5 | 1
N#CC1=C(c2ccc(-c3ccccc3)cc2)COC1=O | 4 | -4 | 29* | 6 | 41*
Cc1[nH]c2ccccc2c1CC(=O)Nc1ccc(Nc2ccncc2)cc1 | -5 | 1 | 9 | -4 | .
CCOC(=O)c1cccnc1SCC(=O)Nc1ccc(C)cc1 | -5 | -3 | 0 | -4 | .
Cc1noc(C)c1COc1cccc(C(=O)OCC(=O)NC(=O)c2ccc(OC(F)F)cc2)c1 | 18 | 1 | 30* | 9 | 24
COC(=O)C1CN(Cc2ccc(OC)cc2)CCS(=O)(=O)N1Cc1cn(Cc2ccccc2)nn1 (stereo unspecified) | . | 1 | . | 7 | .
COC(=O)[C@H](CC(C)C)N(Cc1cn(Cc2ccc(C)cc2)nn1)S(=O)(=O)c1ccccc1Br | . | 1 | . | -7 | .
O=C1CCn2c1c(O)c1ccccc1c2=O | 9 | 10 | 37* | -2 | 15
Cn1nc(C(C)(C)C)cc1NC(=O)C1(C)CCN1C(=O)C1(c2ccccc2)CC1 (stereo unspecified) | -3 | 0 | 25* | 0 | 0
CC(=O)Nc1ccc(S(=O)(=O)NCC(=O)NCCc2ccc(S(N)(=O)=O)cc2)cc1 | 0 | 5 | 3 | 6 | .
C=CCN(c1ccccc1OC)S(=O)(=O)c1cccc(C(=O)OCC(=O)N2CCOCC2)c1 | -4 | -3 | 76* | -1 | 6
CC(=O)N1CCN(C(=O)c2cccc(S(=O)(=O)N3CCN(c4ccccc4)CC3)c2)CC1 | -8 | -1 | 24 | -7 | .
C[C@H]1[C@@H](NC(=O)c2ccc(Cl)cc2)CC[C@@]23CCCN2C(=O)CCC[C@@H]13 | . | -2 | . | 3 | .
CCCCNS(=O)(=O)/C=C/c1cc(C)ccc1CNC(=O)OC(C)(C)C | . | -2 | . | 0 | .
CCCNC(=O)C[C@H]1CC[C@H]2[C@@H](COc3ccc(NC(=O)c4cncs4)cc3C(=O)N2C)O1 | . | -7 | . | 5 | .
COc1nccc(Nc2ccccc2)c1C#N | 1 | 12 | 28* | 4 | 5
COc1cc(O)cc(/C=C/c2ccccc2)c1 | 4 | -3 | 27* | -1 | 9
Cc1c(O)ccc(/C=N/Nc2nc(-c3cccnc3)nc3ccccc23)c1O | 8 | -30 | 27* | 1 | 22
Cn1cc(C2(c3c[nH]c4ccccc34)CCN(C(=O)OC(C)(C)C)CC2)c2ccccc21 | . | 5 | . | 7 | .
O=C(NCc1ccncc1)c1ccccc1Nc1ccc(SC(F)F)cc1 | 2 | -2 | 28* | 1 | 15
Cc1noc(C)c1COc1ccc(C(=O)OCC(=O)NCc2ccccc2Cl)cc1 | 8 | 6 | 28* | 4 | 2
CCOc1ccc(-n2c(SCC(=O)Nc3ccc(S(=O)(=O)Nc4cc(C)nc(C)n4)cc3)nnc2-c2ccc(OC)cc2)cc1 | . | 0 | . | 6 | .
